DNA FID counter: compounds displacing fluorescent DNA intercalator, primary screen, artefact control for HCV NS3 helicase inhibitor project, biochemical, FID fluorescence | DNA fluorescent intercalator displacement | inhibition, % at 7.9 µM | 0.17% of 290,000 active; in the data active means inhibition above about 37%;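 further: 0% = vehicle and 100% = reference compound; higher means more ethidium bromide displaced from hairpin DNA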
NR3A LBD binder: binders of NR3A ligand-binding domain, primary screen, biophysical, differential scanning fluorimetry, uHTS. 2.5% of 340,000 active. Glutamate receptor ionotropic, NMDA 3A (GRIN3A) ligand-binding domain. NR3A LBD differential scanning fluorimetry, Tm shift; 0% = protein alone, 100% = glycine-bound protein. AID 1259313, 2017. Tm shift relative to glycine control, % at 25 µM;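 active means melting temperature shift of at least 10% of the positive control shift, at one fixed dose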
EBNA-1 inhibitor: EBNA-1 DNA-binding inhibitors, primary screen, biochemical, fluorescence polarization; inhibition, % at 14.8 µM; 0.34% of 300,000 active; in the data active means inhibition above about 28%
HCV NS3 hel inh: inhibitors of HCV NS3 helicase, primary screen, biochemical, Cy5 molecular beacon fluorescence. 0.56% of 290,000 active. inhibition, % at 10.9 µM. NS3 helicase DNA unwinding. Hepatitis C virus NS3 helicase;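 active means inhibition above the mean of all tested compounds plus 3 SD, set per campaign, cut at about 35% in these data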;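 further: 0% = DMSO wells and 100% = thioflavine S control wells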
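Measured by: Cy5 fluorescence, 0 and 60 min reads / Assay system: NS3 helicase fragment of HCV / Control set: low DMSO, high thioflavine S at 110 µM / Times: 1 h reaction at 25 °C, ATP-initiated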
FGF22 binding: binders of human FGF22 protein, primary screen, FGF22 synaptogenesis inhibitor project, biophysical, thermal shift, single point. Fibroblast growth factor 22 (Homo sapiens), Q9HCT0. recombinant FGF22 thermal shift, SYPRO orange fluorescence; percent of sucrose octasulfate shift, DMSO zero. activity (Tm shift, normalised), % at 9.99 µM. 1.5% of 340,000 active;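 active means mean Tm shift, scaled 0 neutral to 100 positive control, at about 1.3% or above, every replicate too, limit read from the data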
Target sequence (Q9HCT0 whole entry, looked up): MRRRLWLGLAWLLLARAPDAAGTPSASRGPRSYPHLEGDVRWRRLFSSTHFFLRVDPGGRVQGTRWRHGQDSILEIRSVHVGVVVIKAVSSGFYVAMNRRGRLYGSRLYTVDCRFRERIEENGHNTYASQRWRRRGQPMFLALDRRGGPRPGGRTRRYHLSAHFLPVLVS
ZTA counter: blocks Epstein-Barr virus ZTA, an EBNA-1 counter-screen; ZTA-DNA binding, fluorescence polarization; AID 2234; inhibition, % at 11 µM; 0.15% of 320,000 active; in the data active means inhibition above about 33%
Target sequence (P03206 whole entry, looked up): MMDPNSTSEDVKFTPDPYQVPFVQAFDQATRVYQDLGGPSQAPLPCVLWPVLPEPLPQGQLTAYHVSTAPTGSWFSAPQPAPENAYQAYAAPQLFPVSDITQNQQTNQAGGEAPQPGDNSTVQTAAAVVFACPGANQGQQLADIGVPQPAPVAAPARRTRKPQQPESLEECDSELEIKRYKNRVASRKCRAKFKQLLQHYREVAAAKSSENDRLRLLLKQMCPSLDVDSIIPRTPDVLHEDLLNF
* hit, by the source's call. A selection: hits, their analogues and other compounds. The true share with any hit is near 3.6%.

Oc1cccc(/C=C/c2ccc3cccc(O)c3n2)c1 was read as DNA FID counter -7, NR3A LBD binder 20*, EBNA-1 inhibitor -3, HCV NS3 hel inh 31, FGF22 binding 0 and ZTA counter 4.
`COc1ccc(CNC(=O)C[C@H]2C=C[C@@H](NC(=O)CN(C)C)[C@H](CO)O2)cc1` gave FGF22 binding 0.
O=C(N/N=C/c1cc(Br)ccc1O)Nc1ccccc1 was read as DNA FID counter 6, NR3A LBD binder 28*, EBNA-1 inhibitor -6, HCV NS3 hel inh -2 and ZTA counter -9.
`Cc1ccc(-c2ccc([C@@H]3[C@@H](CO)N4CCCCN(C(=O)c5ccncc5)C[C@@H]34)cc2)cc1` gave FGF22 binding 0.
For Cc1oc(-c2ccccc2)cc1C(=O)Nc1cccc(/C=C/C(=O)O)c1 the results were DNA FID counter -3, NR3A LBD binder -14, HCV NS3 hel inh 28 and FGF22 binding 0.
`Cc1cc(NCCCn2ccnc2)n2nc(-c3ccc(Cl)cc3)cc2n1` gave DNA FID counter 25, NR3A LBD binder -3, EBNA-1 inhibitor 7, HCV NS3 hel inh 7, FGF22 binding 1 and ZTA counter -17.
`CCN(Cc1cnn(C)c1)C(=O)c1ccc(OC2CCN(S(=O)(=O)N(C)C)CC2)cc1` gave DNA FID counter -33, NR3A LBD binder -1, EBNA-1 inhibitor -14, HCV NS3 hel inh -6, FGF22 binding 44* and ZTA counter -15.
`N#Cc1ccc(Nc2nc(-c3ccc(O)cc3O)cs2)cc1C(F)(F)F` gave NR3A LBD binder 23* and ZTA counter 3.
`COc1cc2cc(C#N)c(SCC(=O)Nc3cc(C)on3)nc2cc1OC` gave DNA FID counter -11, NR3A LBD binder 0, EBNA-1 inhibitor 12, HCV NS3 hel inh 3, FGF22 binding 0 and ZTA counter 0.
`CCOc1ccc(S(=O)(=O)N2CCCC2)cc1` gave DNA FID counter 1, NR3A LBD binder 13*, EBNA-1 inhibitor 8, HCV NS3 hel inh -3 and ZTA counter -3.
Screening CCCNC(=O)N[C@@H]1CC[C@H](CCn2cc(-c3cccc(F)c3)nn2)O[C@H]1CO returned FGF22 binding 0.
`COc1ccc(NC(=O)N(C)C[C@@H]2Oc3ccc(NS(=O)(=O)c4ccc(Cl)cc4)cc3C(=O)N([C@H](C)CO)C[C@H]2C)cc1` gave FGF22 binding 0.
`C[C@@H]1CN([C@H](C)CO)C(=O)c2cc(NC(=O)Nc3cccc4ccccc34)ccc2O[C@@H](C)CCCCO[C@H]1CN(C)S(=O)(=O)c1ccc(F)cc1` gave FGF22 binding 0.
`Nc1nc(-c2ccc(Cl)cc2)nnc1-c1ccc(Br)cc1` gave DNA FID counter 12, NR3A LBD binder -16, EBNA-1 inhibitor 11, HCV NS3 hel inh -8, FGF22 binding 44* and ZTA counter -18.
`O=C(Cc1ccccn1)NCC[C@@H]1CC[C@H](NS(=O)(=O)c2ccc(Cl)cc2)[C@@H](CO)O1` gave FGF22 binding 0.
Screening CCOC(=O)c1ccc(NC(=O)c2ccccc2[N+](=O)[O-])cc1 returned DNA FID counter 4, NR3A LBD binder 2, EBNA-1 inhibitor 8, HCV NS3 hel inh -3 and ZTA counter 10.
Screening O=C(c1c[nH]c2ccccc12)N1CCN(Cc2ccccc2)CC1 returned DNA FID counter -13, NR3A LBD binder 0, EBNA-1 inhibitor -14, HCV NS3 hel inh 13, FGF22 binding 43* and ZTA counter 3.
Screening CCOC(=O)C(CC)/C(C)=N/NC(=O)c1ccc([N+](=O)[O-])cc1 (stereo unspecified) returned DNA FID counter 1, EBNA-1 inhibitor -2, HCV NS3 hel inh 5 and ZTA counter -1.
`Cc1cc2nc(N3C(=O)CNC3=S)sc2cc1C` gave DNA FID counter -7, NR3A LBD binder 5, EBNA-1 inhibitor 11, HCV NS3 hel inh 12, FGF22 binding 43* and ZTA counter 18.
For O=C(CCn1c2c(c3ccccc31)CCCC2)NNC(=O)c1ccc(Cl)c([N+](=O)[O-])c1 the results were DNA FID counter 11, NR3A LBD binder 20*, EBNA-1 inhibitor -4, HCV NS3 hel inh 11, FGF22 binding 0 and ZTA counter 2.
For COc1ccc(C(=O)Nc2nc3c(s2)Cc2cc(OC)ccc2-3)cc1 the results were DNA FID counter 3, NR3A LBD binder 11*, EBNA-1 inhibitor -7, HCV NS3 hel inh 12 and ZTA counter 17.
For COc1ccc2nc(NC(=O)Nc3cccc4ccccc34)sc2c1 the results were DNA FID counter -2, NR3A LBD binder 23*, EBNA-1 inhibitor -5, HCV NS3 hel inh -7 and ZTA counter 0.
`COc1ccccc1CCc1nnc(CCC(=O)N(C)Cc2cccc3cnccc23)o1` gave DNA FID counter -33, NR3A LBD binder 0, EBNA-1 inhibitor 11, HCV NS3 hel inh 0, FGF22 binding 44* and ZTA counter 3.
`N#CCC(=O)N/N=C/c1ccc(OCc2ccccc2)cc1` gave DNA FID counter -6, NR3A LBD binder -6, EBNA-1 inhibitor 4, HCV NS3 hel inh -1, FGF22 binding 43* and ZTA counter 5.
CC(C)NC(=O)Nc1ccc2c(c1)C(=O)N([C@@H](C)CO)C[C@H](C)[C@H](CN(C)C(=O)Nc1ccccc1)O2 was read as FGF22 binding 0.
O=C(c1ccc(S(=O)(=O)c2ccccc2Cl)c([N+](=O)[O-])c1)N1CCCCCC1 was read as DNA FID counter -15, NR3A LBD binder 12*, EBNA-1 inhibitor 1, HCV NS3 hel inh -21 and ZTA counter -26.
Screening Cc1ccc(C(C)NC(=O)/C(C#N)=C\c2c(C)[nH]c3ccccc23)cc1 (stereo unspecified) returned DNA FID counter 8, NR3A LBD binder 17*, EBNA-1 inhibitor -3, HCV NS3 hel inh -10 and ZTA counter 1.
Screening CCCCCCC(C)OC(=O)Nc1cccc2ccccc12 (stereo unspecified) returned DNA FID counter -19, NR3A LBD binder 10*, EBNA-1 inhibitor 0, HCV NS3 hel inh -11, FGF22 binding 0 and ZTA counter 2.

Screening data from PubChem.
